Rows were chosen to be rich in hits. Some 2.5% of all compounds tested hit in one or more screens of this group.
TRPC6 act: mouse TRPC6 channel activators, primary screen, cell-based, HEK293, membrane potential dye; HEK293-TRPC6 membrane potential dye fluorescence; hits give high values; hit rate 0.13% among 310,000; AID 2550, 2010; Short transient receptor potential channel 6 (Mus musculus), Q61143; B-score at 10 µM;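 active = B-score of the integrated fluorescence ratio above library mean plus 3 SD, and starting fluorescence ratio within library mean plus 5 SD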;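 note: higher score means more depolarization so channel activation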
TRPC4 block: inhibitors of mouse TRPC4 channel, primary screen, Fluo4 calcium, HEK293 TRPC4beta/mu-opioid cells | DAMGO-evoked Fluo4 calcium flux; hits give low values | B-score at 10 µM | hit rate 0.39% among 300,000 | AID 2247, 2010;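 active = B-score over 3 SD under the library average, no early fluorescence shift, positive overall ratio signal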
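Assay system: Stable TRPC4beta/mu-opioid receptor HEK293 cells | Reagent: DAMGO in two steps, submaximal then maximal | Compound dosing: Single concentration per test compound | Signal: Fluo4 Ca2+ flux fluorescence | Evaluation: Per-well B score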
TRPC6 inh: mouse TRPC6 channel inhibitors, primary screen, cell-based, HEK293, membrane potential dye. Short transient receptor potential channel 6 (Mus musculus), Q61143. ACh-evoked depolarization; hits give low values. B-score at 10 µM. hit rate 1.1% among 310,000. AID 2553, 2010;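 active = B-score under library mean minus 3 SD, initial fluorescence not abnormally high, positive integrated signal ratio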;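 note: B-score derived from integrated fluorescence ratio over the kinetic read; more negative B-score means stronger inhibition of depolarization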
TRPC4 PAM: positive allosteric modulators of TRPC4, primary screen, cell-based, mouse TRPC4beta, HEK293 mu-opioid, Fluo-4 calcium; Short transient receptor potential channel 4 (Mus musculus), Q9QUQ5; DAMGO EC20, Fluo-4 Ca2+ flux; hits give high values; B-score at 10 µM; hit rate 0.42% among 310,000; AID 2227, 2009;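 active = B-score of calcium response area above 5 SD of library B-scores, with initial fluorescence ratio within 5 SD of library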;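 note: B-score of integrated fluorescence ratio over time as area under calcium response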
Platelet DG rel: inhibitors of platelet dense granule secretion, primary screen, cell-based, MLPCN, human platelets | human platelet-rich plasma, SFLLRN dense granule ATP release, luminescence | inhibition, %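 (compounds screened at 7.5 µM in platelet-rich plasma)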 | hit rate 0.22% among 300,000;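 active = mean replicate score, as percent of positive control, at or above 50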
TRPC4 agonist: activators of mouse TRPC4 channel, primary screen, Fluo4 calcium, HEK293 TRPC4beta/mu-opioid cells. Fluo4 calcium fluorescence; hits give high values. B-score at 10 µM. hit rate 0.49% among 310,000;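 active = B-score above 5 SD of library B-scores, and initial fluorescence ratio not above library mean plus 5 SD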;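 note: positive B-score marks a calcium rise read as TRPC4 activation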
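System: HEK293 cells stably co-expressing mouse TRPC4beta and mu-opioid receptor; Schedule: Fluo4 dye loading 45 min at room temperature, 110 s recording; Detection: Fluo4 fluorescence, kinetic; Evaluation: B-scored integrated calcium fluorescence ratio; Controls: buffer (low) and maximal DAMGO (high).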
TRPC4 spec 2: second check of whether TRPC6 inhibitors also affect mouse TRPC4 | shares compounds with TRPC6 inh | HEK293 TRPC4/MOR, membrane potential dye fluorescence; channel activated by saturating DAMGO dose | inhibition, % at 10 µM | hit rate 42% among 920 | AID 2776;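 active = compounds whose fluorescence signal differed from control wells by over 3 SD, either direction, in both duplicate plates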
TRPC4 spec: mouse TRPC4 modulation by TRPC6 hits, confirmation, selectivity assay for TRPC6 inhibitor project, cell-based, HEK293 TRPC4/mu-opioid, membrane potential dye | shares compounds with TRPC6 inh | AID 2777, 2010 | activity change, negative = inhibition, % at 10 µM | membrane potential fluorescence | hit rate 61% among 920;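 active = rise or fall in signal beyond 3 SD of buffer-only wells in both replicate plates, either sign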;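 note: integrated kinetic ratio of fluorescence range over baseline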
HEK293 MPD ctr 2-1: nonspecific membrane potential effects, parental HEK293, confirmation, counter-screen for TRPC6 inhibitor project, cell-based, second counter screen; hit rate 31% among 920; signal change vs control, % at 10 µM; parental HEK293 membrane potential dye fluorescence; maximal acetylcholine challenge after compound addition; shares compounds with TRPC6 inh;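 active = membrane potential signal moving either way by over 3 SD of the maximum-effect control, in both duplicate plates, meaning non-specific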
HEK293 MPD ctr-1: membrane potential modulation in parental HEK293, confirmation, counter-screen for TRPC6 inhibitor project, cell-based; shares compounds with TRPC6 inh; parental HEK293 membrane potential dye fluorescence; membrane potential signal change, % at 10 µM; hit rate 60% among 920;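 active = membrane potential signal shifting up or down by more than 3 SD of buffer-only wells, on both duplicate plates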
HEK293 MPD ctr-2: parental HEK293 membrane potential modulation, confirmation, counter-screen for TRPC6 modulator project, cell-based | membrane potential signal change, % at 10 µM | shares compounds with TRPC6 inh | hit rate 51% among 2,400 | membrane potential dye fluorescence;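 active = membrane potential signal moves up or down beyond 5 SD from buffer-only wells, on both duplicate plates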
HEK293 MPD ctr 2-2: second check of TRPC6 modulator effects in parental HEK293 cells; inhibition, % at 10 µM; membrane potential dye fluorescence; after compound, maximal acetylcholine stimulation; shares compounds with TRPC6 inh; hit rate 14% among 2,400;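 active = membrane potential signal drops by more than 5 SD from the mean control signal, in both duplicate plates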;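 note: plate controls were acetylcholine ECmax control wells for no effect and buffer only wells for full effect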
TRPC4 ctr mod: TRPC4 modulation by TRPC6 hit compounds, confirmation, selectivity assay for TRPC6 modulator project, cell-based, HEK293 TRPC4/mu-opioid, membrane potential dye, mouse. shares compounds with TRPC6 inh. membrane potential fluorescence. percent change from control (negative = decrease, positive = increase), % at 10 µM. hit rate 69% among 2,400. AID 488927, 2010;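 active = membrane potential signal moved up or down beyond 5 SD of buffer control wells, in both duplicate plates, actives on both sides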;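 note: plate controls were assay buffer wells for no effect and DAMGO maximal-effect wells for full effect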
TRPC4/MOR inh 2: second check of whether TRPC6 modulators also affect mouse TRPC4; shares compounds with TRPC6 inh; inhibition, % at 10 µM; hit rate 55% among 2,400; AID 488928; HEK293 TRPC4/mu-opioid, membrane potential dye fluorescence; stimulated with maximal-effect DAMGO;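 active = drop in membrane potential signal beyond 5 SD of the control wells in both duplicate plates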;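 note: TRPC4 counter screen for TRPC6 hits run under conditions tuned for TRPC6 not TRPC4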
TRPC6 block conf: mouse TRPC6 channel inhibitors, confirmation, HEK293 cells, membrane potential dye, duplicate; shares compounds with TRPC6 inh; ACh-evoked depolarization; inhibition, % at 10 µM; hit rate 43% among 3,300; AID 488960, 2010;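 active = fluorescence ratio falls more than 5 SD below the full-stimulation control mean, in both duplicate runs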;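 note: integrated fluorescence ratio of peak minus minimum over baseline after agonist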
TRPC6 act confirm: mouse TRPC6 channel activators, confirmation, HEK293 cells, membrane potential dye, duplicate | shares compounds with TRPC6 inh | HEK293-TRPC6 membrane potential dye fluorescence, FDSS | activation, % at 10 µM | hit rate 11% among 2,800;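 active = ratio signal rise beyond 5 SD above unstimulated control wells' mean, seen in both duplicate runs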;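 note: plate controls were buffer EC0 wells for no effect and acetylcholine ECmax response for full effect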
* = called active by the depositor; i = inactive; . = not tested or not shown.

SMILES	TRPC6 act	TRPC4 block	TRPC6 inh	TRPC4 PAM	Platelet DG rel	TRPC4 agonist	HEK293 MPD ctr-2	HEK293 MPD ctr 2-2	TRPC4 ctr mod	TRPC4/MOR inh 2	TRPC6 block conf	TRPC6 act confirm	others
Cc1[nH]n(-c2ccc([N+](=O)[O-])cc2)c(=O)c1/C=N/N1CCOCC1	i	i	i	i	1	i	.	.	.	.	.	.
COC(=O)c1cccc(NC(=O)CC2C(=O)NCCN2C(=O)Nc2cc(C)cc(C)c2)c1 (stereo unspecified)	i	i	i	i	8	i	.	.	.	.	.	.
O=C(O)c1c(NC(=O)N2CCOCC2)sc2c1CCCC2	i	i	i	i	1	i	.	.	.	.	.	.
Nc1ccccc1SCC(=O)Nc1ccc2c(c1)OCCO2	i	i	i	i	2	i	.	.	.	.	.	.
CCOC(=O)N1CCN(C(=O)c2cc3cc(Cl)ccc3[nH]2)CC1	i	i	-6.1*	i	0	i	i	i	i	i	i	i
CCCCCc1nc2sc3c(c2c(=O)n1NC(=O)c1ccc([N+](=O)[O-])cc1)CC(C)(C)OC3	i	i	-5.7*	i	15	i	i	i	i	64%*	56%*	i
CCN(C(=O)CN1CCN(c2ccc(OC)cc2)CC1)c1c(N)n(Cc2ccccc2)c(=O)[nH]c1=O	i	i	i	i	2	i	.	.	.	.	.	.
CC(C)C(=O)Nc1ccc(C(=O)NNC(=S)NC(=O)c2cccs2)cc1	i	i	i	i	0	i	.	.	.	.	.	.
OC(C#CCN1CCCC1)(c1ccccc1)c1ccccc1	i	i	-8.7*	i	1	i	.	.	.	.	66%*	.	TRPC4 spec 2=i;TRPC4 spec=2.5%*;HEK293 MPD ctr 2-1=-14%*;HEK293 MPD ctr-1=5.6%*
CC/C(=C\c1oc2cc3ccccc3cc2[n+]1CC)Nc1ccccc1	i	i	-5.1*	i	-13	i	i	i	i	80%*	59%*	i
O=C(c1cccc(F)c1)N1CCN(c2cccc(Cl)c2)CC1	i	i	-16*	i	2	i	.	.	.	.	59%*	i	TRPC4 spec 2=i;TRPC4 spec=5.7%*;HEK293 MPD ctr 2-1=i;HEK293 MPD ctr-1=2.7%*
CCCCn1c(N)c(N(CCC(C)C)C(=O)c2ccc3c(c2)OCO3)c(=O)[nH]c1=O	i	i	i	i	-11	i	.	.	.	.	.	.
OC(c1cc(-c2ccc(C(F)(F)F)cc2)nc(C(F)(F)F)c1)C1CCCCN1 (stereo unspecified)	i	i	-5.9*	i	-1	43*	i	57%*	-10%*	54%*	i	i
O=C(C[n+]1cc(-c2ccc(F)cc2)n2c1CCC2)N1c2ccccc2Sc2ccccc21	i	i	-7.9*	i	6	i	i	i	i	i	70%*	i
O=C(Nc1nnc(-c2ccccc2Cl)o1)c1ccc(S(=O)(=O)N2CCCCCC2)cc1	i	i	-6.3*	i	-2	71*	i	i	-10%*	i	i	i
Cc1ccc(C)c(CN2CCC(CNC(=O)Nc3ccc(Br)cc3F)CC2)c1	i	i	i	i	2	i	.	.	.	.	.	.
O=C(Cc1ccc(Br)cc1)NCc1ccccc1	i	i	i	i	-9	i	.	.	.	.	.	.
CCCn1nnnc1NC(=O)COc1ccc(Br)cc1	i	i	i	i	-16	i	.	.	.	.	.	.
Cc1cc(N2CCN(C)CC2)ccc1NC(=O)c1ccc(-c2ccc(Cl)cc2)o1	i	i	-9*	i	6	50*	.	.	.	.	67%*	i	TRPC4 spec 2=16%*;TRPC4 spec=2.7%*;HEK293 MPD ctr 2-1=i;HEK293 MPD ctr-1=-334%*
CC(=O)Nc1ccc(S(=O)(=O)N2CCCN(S(=O)(=O)c3ccc(C)cc3)CC2)cc1	i	i	-7.4*	i	10	i	.	.	.	.	i	i	TRPC4 spec 2=i;TRPC4 spec=i;HEK293 MPD ctr 2-1=i;HEK293 MPD ctr-1=i

Screens deposited in PubChem BioAssay by several laboratories.
